Assay results taken from ChEMBL document CHEMBL3593162, “Novel 9-Alkyl- and 9-Alkylidene-Substituted 1α,25-Dihydroxyvitamin D3 Analogues: Synthesis and Biological Examinations” (J Med Chem, 2015).

Tests used:
[1] = target: T1, Vitamin D3 receptor (Rattus norvegicus) (UniProt P13053); experiment: Potency index, ratio of 1alpha,25-(OH)2D3 Ki to compound Ki for full length recombinant rat vitamin D receptor
T1 sequence (whole entry): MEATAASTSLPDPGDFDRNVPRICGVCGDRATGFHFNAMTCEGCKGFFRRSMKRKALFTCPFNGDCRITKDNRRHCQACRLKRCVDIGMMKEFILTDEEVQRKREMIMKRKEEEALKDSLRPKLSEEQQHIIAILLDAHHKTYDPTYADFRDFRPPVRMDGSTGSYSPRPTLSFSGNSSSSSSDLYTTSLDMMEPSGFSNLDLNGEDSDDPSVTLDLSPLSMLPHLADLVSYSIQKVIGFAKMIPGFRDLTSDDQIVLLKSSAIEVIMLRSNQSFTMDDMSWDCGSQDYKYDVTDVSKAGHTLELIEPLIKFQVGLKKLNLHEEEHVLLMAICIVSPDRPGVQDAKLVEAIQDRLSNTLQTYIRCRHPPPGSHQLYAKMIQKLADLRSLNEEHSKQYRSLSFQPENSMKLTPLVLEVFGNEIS

[2] = Induction of transcriptional activity in rat ROS 17/2.8 cells after 16 hrs by 24-hydroxylase luciferase reporter gene assay; type: functional; conditions: for EC50: Rattus norvegicus, 16 h, read-out: ED50 (the source's name)
Procedure, shortened: (§1)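 ROS 17/2.8 cells stably transfected with 24-hydroxylase promoter–luciferase reporter, dosed over a range of concentrations. Harvested 16 h after dosing; luciferase read on a luminometer. ED50 is the concentration raising luciferase activity by 50%, from dose-response curves. Ratio = ED50 of 1α,25-(OH)2D3 / ED50 of analogue.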

Vitamin D3 receptor = target: T2, Vitamin D3 receptor (Rattus norvegicus, UniProt P13053); experiment: Displacement of [3H]-1alpha25-(OH)2D3 from full length recombinant rat vitamin D receptor by scintillation counting analysis
T2 sequence (P13053 whole entry): T1 sequence (whole entry)
Procedure, shortened: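 [3H]-1α,25(OH)2D3 at 1 nM final plus unlabeled ligand (ethanol ≤10%), incubated overnight on ice. Bound ligand captured on hydroxylapatite, washed with Tris–EDTA/0.5% Triton X-100, scintillation counted. Ki from dose-response curves using Kd 0.2 nM; duplicates on two to three occasions.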

Rattus norvegicus [3] = experiment: Induction of bone calcium mobilization into serum of Sprague-Dawley rat assessed as total serum calcium level at 7020 pmol, ip administered 4 doses at 24 hrs interval measured 24 hrs post last dose (reference value: 4.5 mg/dL); type: functional
Procedure, shortened: (§2)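 Group-housed rats on Diet 11 (0.47% Ca) + AEK oil for 1 week, then 0.02% Ca for 3 weeks, then 0.47% Ca for 1 week, then 2 weeks on 0.02% Ca. Dosing in the final week: four ip doses about 24 h apart. Blood taken from the severed neck 24 h after the last dose; serum calcium measured as the bone calcium mobilization index.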

Rattus norvegicus [4] = experiment: Induction of intestinal calcium transport in Sprague-Dawley rat assessed as ratio of serosal calcium to mucosal calcium level at 7020 pmol, ip administered 4 doses at 24 hrs interval measured 24 hrs post last dose by everted gut sac method (reference value: 4.3); type: functional
HL-60 [5] = experiment: Potency index, ratio of 1alpha,25-(OH)2D3 ED50 to compound ED50 for induction of differentiation of human HL60 promyelocytes to monocytes; type: functional
Procedure, shortened: (§3)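 HL-60 cells grown in RPMI-1640 with 10% FBS at 37 °C, 5% CO2, plated at 1.2 × 10^5 cells/plate. Dosed in duplicate 18 h after plating (final ethanol <0.2%). After 4 days, NBT reduction read by counting 200 cells for formazan deposits. ED50 is the concentration giving 50% maturation, from dose-response curves; repeated 2 to 3 times, mean reported. Ratio = ED50 of 1α,25-(OH)2D3 / ED50 of analogue.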

Rattus norvegicus [6] = experiment: Induction of intestinal calcium transport in Sprague-Dawley rat assessed as ratio of serosal calcium to mucosal calcium level at 35100 pmol, ip administered 4 doses at 24 hrs interval measured 24 hrs post last dose by everted gut sac method (reference value: 4.3); type: functional
HL-60 [7] = experiment: Induction of differentiation of human HL60 promyelocytes to monocytes after 4 days by nitro blue tetrazolium reduction assay; type: functional; conditions: for EC50: Homo sapiens, HL-60, 96 h, read-out: ED50 (the source's name); procedure, shortened: as §3
Rattus norvegicus [8] = experiment: Induction of bone calcium mobilization into serum of Sprague-Dawley rat assessed as total serum calcium level at 35100 pmol, ip administered 4 doses at 24 hrs interval measured 24 hrs post last dose (reference value: 4.5 mg/dL); type: functional; procedure, shortened: as §2
[9] = Potency index, ratio of 1alpha,25-(OH)2D3 ED50 to compound ED50 for induction of transcriptional activity in rat ROS 17/2.8 cells; type: functional; procedure, shortened: as §1
Rattus norvegicus [10] = experiment: Induction of intestinal calcium transport in Sprague-Dawley rat assessed as ratio of serosal calcium to mucosal calcium level at 105300 pmol, ip administered 4 doses at 24 hrs interval measured 24 hrs post last dose by everted gut sac method (reference value: 4.3); type: functional
Rattus norvegicus [11] = experiment: Induction of bone calcium mobilization into serum of Sprague-Dawley rat assessed as total serum calcium level at 105300 pmol, ip administered 4 doses at 24 hrs interval measured 24 hrs post last dose (reference value: 4.5 mg/dL); type: functional; procedure, shortened: as §2
Rattus norvegicus [12] = experiment: Induction of intestinal calcium transport in Sprague-Dawley rat assessed as ratio of serosal calcium to mucosal calcium level at 7020 pmol, ip administered 4 doses at 24 hrs interval measured 24 hrs post last dose by everted gut sac method (reference value: 4.1); type: functional
Rattus norvegicus [13] = experiment: Induction of bone calcium mobilization into serum of Sprague-Dawley rat assessed as serum calcium level at 7020 pmol, ip administered 4 doses at 24 hrs interval measured 24 hrs post last dose (reference value: 4.9 mg/dL); type: functional; procedure, shortened: as §2
Rattus norvegicus [14] = experiment: Induction of bone calcium mobilization into serum of Sprague-Dawley rat assessed as serum calcium level at 35100 pmol, ip administered 4 doses at 24 hrs interval measured 24 hrs post last dose (reference value: 4.9 mg/dL); type: functional; procedure, shortened: as §2
Rattus norvegicus [15] = experiment: Induction of bone calcium mobilization into serum of Sprague-Dawley rat assessed as serum calcium level at 780 pmol, ip administered 4 doses at 24 hrs interval measured 24 hrs post last dose (reference value: 4.9 mg/dL); type: functional; procedure, shortened: as §2
Rattus norvegicus [16] = experiment: Induction of intestinal calcium transport in Sprague-Dawley rat assessed as ratio of serosal calcium to mucosal calcium level at 780 pmol, ip administered 4 doses at 24 hrs interval measured 24 hrs post last dose by everted gut sac method (reference value: 4.1); type: functional
Rattus norvegicus [17] = experiment: Induction of intestinal calcium transport in Sprague-Dawley rat assessed as ratio of serosal calcium to mucosal calcium level at 35100 pmol, ip administered 4 doses at 24 hrs interval measured 24 hrs post last dose by everted gut sac method (reference value: 4.1); type: functional
Rattus norvegicus [18] = experiment: Induction of bone calcium mobilization into serum of Sprague-Dawley rat assessed as serum calcium level at 87 pmol, ip administered 4 doses at 24 hrs interval measured 24 hrs post last dose (reference value: 4.9 mg/dL); type: functional; procedure, shortened: as §2
Rattus norvegicus [19] = experiment: Induction of bone calcium mobilization into serum of Sprague-Dawley rat assessed as total serum calcium level at 260 pmol, ip administered 4 doses at 24 hrs interval measured 24 hrs post last dose (reference value: 4.5 mg/dL); type: functional; procedure, shortened: as §2

Ratio Ki [1] | Ki (Vitamin D3 receptor) [µM] | EC50 (HL-60 [7]) [µM] | SMILES | ED50 [2] | Activity (Rattus norvegicus [3]) [mg/dL] | Ratio (Rattus norvegicus [4]) | Ratio ED50 (HL-60 [5]) | Ratio ED50 [9] | ED50 (HL-60 [7]) | other results
0.005 | 0.02 | 1 | C=C1CC[C@]2(C)[C@@H]([C@H](C)CCCC(C)(C)O)CC[C@H]2/C1=C/C=C1C[C@@H](O)C[C@H](O)C1 | 5 ×10⁻⁸ M | 4.3 | 5.3 | 0.002 | 0.006 | – | Ratio (Rattus norvegicus [6]): 4.6; Activity (Rattus norvegicus [8]): 4.4 mg/dL
0.005 | 0.02 | – | C=C1/C(=C\C=C2/[C@H](C)CC[C@]3(C)[C@@H]([C@H](C)CCCC(C)(C)O)CC[C@@H]23)C[C@@H](O)C[C@@H]1O | 5 ×10⁻⁸ M | 4.3 | 7.9 | 0.0001 | 0.006 | 5 ×10⁻⁶ M | Ratio (Rattus norvegicus [6]): 6.2; Activity (Rattus norvegicus [8]): 4.6 mg/dL
< 1e-05 | > 10 | 10 | C/C=C1\CC[C@]2(C)[C@@H]([C@H](C)CCCC(C)(C)O)CC[C@H]2\C1=C\C=C1C[C@@H](O)C[C@H](O)C1 | – | 4.6 | 6.6 | 0.0001 | 0.0001 | – | EC50 [2]: 1 µM; Ratio (Rattus norvegicus [10]): 7.3; Activity (Rattus norvegicus [11]): 4.5 mg/dL
< 1e-05 | > 10 | 10 | C=C1CC[C@]2(C)[C@@H]([C@H](C)CCCC(C)(C)O)CC[C@H]2/C1=C/C=C1/C[C@@H](O)C[C@H](O)[C@@H]1C | 9 ×10⁻⁸ M | – | – | 0.0001 | 0.003 | – | –
< 1e-05 | > 10 | 10 | C=C1CC[C@]2(C)[C@@H]([C@H](C)CCCC(C)(C)O)CC[C@H]2/C1=C/C=C1/C[C@@H](O)C[C@H](O)[C@H]1C | – | – | – | 0.0001 | 0.0001 | – | EC50 [2]: 1 µM
0.5 | 0.0002 | – | C[C@H](CCCC(C)(C)O)[C@H]1CC[C@H]2/C(=C/C=C3C[C@@H](O)C[C@H](O)C3)[C@@H](C)CC[C@]12C | 3 ×10⁻¹⁰ M | – | – | 0.2 | 1 | 9 ×10⁻⁹ M | Ratio (Rattus norvegicus [12]): 10.1; Activity (Rattus norvegicus [13]): 4.5 mg/dL; Activity (Rattus norvegicus [14]): 5.4 mg/dL; Activity (Rattus norvegicus [15]): 4.8 mg/dL; Ratio (Rattus norvegicus [16]): 5; Ratio (Rattus norvegicus [17]): 8.8
– | – | – | C=C1/C(=C\C=C2/CCC[C@]3(C)[C@@H]([C@H](C)CCCC(C)(C)O)CC[C@@H]23)C[C@@H](O)C[C@@H]1O [CALCITRIOL] | 3 ×10⁻¹⁰ M | – | – | – | – | 2 ×10⁻⁹ M | Activity (Rattus norvegicus [18]): 6.2 mg/dL; Activity (Rattus norvegicus [15]): 7.3 mg/dL; Activity (Rattus norvegicus [19]): 5.6 mg/dL
